This passage reports Activity, Affinity and Ki results from ChEMBL document CHEMBL1124832, “Functionalized congener approach for the design of novel muscarinic agents. Synthesis and pharmacological evaluation of N-methyl-N-[4-(1-pyrrolidinyl)-2-butynyl] amides” (J Med Chem, 1990).

Assay [1] deals with T1, Muscarinic acetylcholine receptor M4 (Rattus norvegicus) (UniProt P08485).
T1 sequence (whole entry): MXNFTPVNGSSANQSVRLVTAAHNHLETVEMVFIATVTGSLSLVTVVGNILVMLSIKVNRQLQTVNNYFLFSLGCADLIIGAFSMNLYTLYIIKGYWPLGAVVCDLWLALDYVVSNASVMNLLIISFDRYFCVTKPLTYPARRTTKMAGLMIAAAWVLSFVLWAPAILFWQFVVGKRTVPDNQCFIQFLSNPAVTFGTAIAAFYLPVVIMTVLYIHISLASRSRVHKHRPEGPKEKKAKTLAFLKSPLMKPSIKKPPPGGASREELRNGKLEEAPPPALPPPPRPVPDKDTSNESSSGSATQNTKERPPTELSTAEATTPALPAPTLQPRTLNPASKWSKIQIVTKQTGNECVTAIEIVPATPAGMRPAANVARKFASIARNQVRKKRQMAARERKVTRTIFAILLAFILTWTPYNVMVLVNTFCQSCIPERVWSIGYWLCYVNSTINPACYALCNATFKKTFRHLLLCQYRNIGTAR
Kind of assay: Percent inhibition against muscarinic acetylcholine receptor M4 from NG108-15 cell line. It is filed as cell-based. Set-up: concentration or dose not given beside the values. In a few lines:
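NG108-15 cells grown to 90% confluence and preincubated 10 min at 37 °C in 1 mM IBMX in DMEM-Hepes. Compound (100 µM final) and PGE1 (5 µM final) were added for 15 min at 37 °C. cAMP was extracted in 0.1 N HCl for 30 min at room temperature, lyophilized and measured by radioimmunoassay. Reported as percent inhibition versus no-compound control; three trials in triplicate.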

Assay [2] addresses Muscarinic acetylcholine receptor M3 (Homo sapiens) (UniProt P20309). Put plainly: Percent binding affinity at muscarinic acetylcholine receptor M3 from SK-N-SH human neuroblastoma cells in presence of [3H]NMS. It is filed as cell-based. The procedure, abridged:
(§1)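 Crude membranes from confluent cells, lysed in 2 mM Tris-HCl (pH 7.1)/1 mM EDTA, homogenized, spun at 50000 g and stored at -70 °C. Membranes (150-300 µg protein) incubated 90 min at 37 °C with 0.5 nM [3H]NMS and 100 µM compound in DMEM-Hepes, then filtered on GF/B. Nonspecific binding taken with 1 µM atropine. Reported as percent displacement; two or three trials in triplicate.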

For assay [3] the target is unchanged. Put plainly: Percent increase in [3H]myo-inositol at muscarinic acetylcholine receptor M3 from SK-N-SH human neuroblastoma cells. It counts as cell-based. Set-up: concentration or dose not given beside the values. The procedure, abridged:
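SK-N-SH cells grown in DMEM with 10% newborn calf serum and plated at 100000 cells/well. After 24 h they were labeled overnight with [3H]-myo-inositol (2 µCi/well). Cells were rinsed and preincubated 5 min at 37 °C in 10 mM LiCl DMEM-Hepes, then exposed to 100 µM final compound for 30 min at 37 °C. Reported as percent increase relative to oxotremorine M (100%); two or three trials in triplicate.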

The target of assay [4] is T1, Muscarinic acetylcholine receptor M4 (Rattus norvegicus). Kind of assay: Binding affinity at muscarinic acetylcholine receptor M4 from NG108-15 cell line in presence of [3H]-NMS. It is filed as cell-based. The procedure, abridged:
as §1

Assay [5] deals with Muscarinic acetylcholine receptor. Put plainly: Binding affinity was determined using [3H]-NMS for Muscarinic acetylcholine receptor in SK-N-SH neuroblastoma cells. It counts as cell-based, Homo sapiens. In a few lines:
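SK-N-SH crude membranes from hypotonic lysis (2 mM Tris-HCl pH 7.1, 1 mM EDTA), 50000 g pellets. Competition used varied compound concentrations with 1 nM [3H]NMS in DMEM-Hepes, 60 min at 37°C, then GF/B filtration. Atropine defined nonspecific binding. Ki was obtained by Cheng-Prusoff from the [3H]NMS Kd (saturation, 10 min at 37°C). Means ± SEM of three determinations in duplicate.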

Chain of Muscarinic acetylcholine receptor M3 (Homo sapiens) (P20309 whole entry, looked up): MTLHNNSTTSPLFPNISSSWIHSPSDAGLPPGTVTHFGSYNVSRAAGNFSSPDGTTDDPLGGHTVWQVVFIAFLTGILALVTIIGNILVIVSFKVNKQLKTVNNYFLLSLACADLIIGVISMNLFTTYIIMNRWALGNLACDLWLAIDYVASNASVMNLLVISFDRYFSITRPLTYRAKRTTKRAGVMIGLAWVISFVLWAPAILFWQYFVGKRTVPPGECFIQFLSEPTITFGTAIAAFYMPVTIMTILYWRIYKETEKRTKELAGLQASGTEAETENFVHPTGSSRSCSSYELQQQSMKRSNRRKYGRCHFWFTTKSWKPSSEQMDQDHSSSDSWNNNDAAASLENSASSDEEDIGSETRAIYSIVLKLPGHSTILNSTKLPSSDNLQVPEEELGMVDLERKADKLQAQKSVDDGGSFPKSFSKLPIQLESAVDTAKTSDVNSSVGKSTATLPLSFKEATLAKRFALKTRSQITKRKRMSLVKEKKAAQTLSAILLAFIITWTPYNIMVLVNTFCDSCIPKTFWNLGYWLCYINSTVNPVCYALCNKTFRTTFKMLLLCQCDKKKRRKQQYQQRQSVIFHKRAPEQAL

Regarding `CN(CC#CCN1CCCC1)C(=O)CCC(=O)NCCN`, the Activity in assay [1] and in assay [3] was below 1% throughout. In addition, the figures for the Affinity in assay [2] and in assay [4] were 25% and 14%, respectively.
Take `CN(CC#CCN1CCCC1)C(=O)CCC(=O)O`: the Activity in assay [1] and in assay [3] was below 1% each time. The Affinity was found to be 6% in assay [2] and 0% in assay [4].
Turning to `CC(=O)NCC(=O)N(C)CC#CCN1CCCC1`, the Activity in assay [1] was found to be 14.1%; in assay [3] it was 8%. Also, the Affinity in assay [2] is 12.5%; in assay [4], 24%.
Consider `CN(CC#CCN1CCCC1)C(=O)CCCCCNC(=O)CN`, for which the Activity in assay [1] and in assay [3] was below 1% each time. Moreover, the Affinity in assay [2] was determined as 65%; in assay [4], 57%.
`CN(CC#CCN1CCCC1)C(=O)CCCCCCCN.O=C(O)C(F)(F)F.O=C(O)C(F)(F)F`: the inhibitory constant (Ki) in assay [5] came to 1.4 µM. Besides, the Activity in assay [1] and in assay [3] was below 1% in each case. The Affinity was determined as 93.7% in assay [2] and 92.3% in assay [4].
Compound `CN(CC#CCN1CCCC1)C(=O)CCCCCCNC(=O)OC(C)(C)C.O=C(O)C(=O)O` showed an inhibition constant Ki in assay [5] of 10.9 µM. The Activity in assay [1] and in assay [3] was below 1% throughout. Also, the Affinity in assay [2] was found to be 81.4%; in assay [4], 77.9%.
In the case of `CN(CC#CCN1CCCC1)C(=O)CCCCCNC(=O)c1ccccc1`, the Activity in assay [1] and in assay [3] was below 1% throughout. In addition, the values for the Affinity in assay [2] and in assay [4] were 51.7% and 52.8%, respectively.
Take `CN(CC#CCN1CCCC1)C(=O)CCCNC(=O)OC(C)(C)C`: the Activity in assay [1] was 3.5%; in assay [3], below 1%. Moreover, the results for the Affinity in assay [2] and in assay [4] were 32.1% and 24.4%, respectively.
Taken in the same sequence, the figures for `CN(CC#CCN1CCCC1)C(=O)CCCCCNC(=O)CCNC(=O)OC(C)(C)C` were below 1%, below 1%, 59.1% and 57.3%.
Taken in the same sequence, the figures for `CN(CC#CCN1CCCC1)C(=O)CCCCCNC(=O)CCN` were below 1%, 7%, 70.5% and 56.8%.
As to `CN(CC#CCN1CCCC1)C(=O)c1cccc(Cl)c1`, the Activity was below 1% in assay [1] and 4% in assay [3]. In addition, the Affinity in assay [2] is 55%; in assay [4], 34%.
`CC(=O)NCCCCCC(=O)N(C)CC#CCN1CCCC1`: the figures for the Activity in assay [1] and in assay [3] were 3% and 1%, respectively. The Affinity came to 17.4% in assay [2] and 22.7% in assay [4].
For `CN(CC#CCN1CCCC1)C(=O)CCCN`, the Activity in assay [1] was 3.7%; in assay [3], below 1%. The Affinity stood at 20% in assay [2] and 12.1% in assay [4].
`CN(CC#CCN1CCCC1)C(=O)c1ccccc1`: the Activity in assay [1] was below 1%; in assay [3], 8%. In addition, the Affinity amounted to 40% in assay [2] and 25% in assay [4].
Taken in the same sequence, the figures for `CN(CC#CCN1CCCC1)C(=O)CCCCCNC(=O)OC(C)(C)C` were below 1%, below 1%, 39.1% and 31.9%.
As for `CC(=O)NCCCCC(=O)N(C)CC#CCN1CCCC1`, the values for the Activity in assay [1] and in assay [3] were 5.2% and below 1%, respectively. The Affinity in assay [2] is 29.4%; in assay [4] it was 17.9%.
Regarding `CN(CC#CCN1CCCC1)C(=O)CCCNC(=O)CNC(=O)OC(C)(C)C`, the Activity in assay [1] and in assay [3] was below 1% in each case. For the same compound, the Affinity is 37.5% in assay [2] and 24.4% in assay [4].
As to `CN(CC#CCN1CCCC1)C(=O)CCCNC(=O)CCN`, the values for the Activity in assay [1] and in assay [3] were below 1% and 7%, respectively. For the same compound, the figures for the Affinity in assay [2] and in assay [4] were 40.5% and 29%, respectively.
In assay [5], `CC(=O)N(C)CC#CCN1CCCC1` came in with a Ki of 4.96 µM. Further, the Activity in assay [1] stood at 63.2%; in assay [3], 48%. The Affinity in assay [2] was 88.8%; in assay [4], 79.6%.
Consider `CN(CC#CCN1CCCC1)C(=O)CN`, for which the Activity in assay [1] is 26.1%; in assay [3], below 1%. For the same compound, the Affinity in assay [2] came out at 17.3%; in assay [4] it was 23.5%.
As to `COC(=O)CCC(=O)N(C)CC#CCN1CCCC1`, the Activity in assay [1] and in assay [3] was below 1% in each case. Moreover, the Affinity in assay [2] was found to be 28%; in assay [4], 7%.
With `CN(CC#CCN1CCCC1)C(=O)CNC(=O)OC(C)(C)C`, the results for the Activity in assay [1] and in assay [3] were 7% and below 1%, respectively. Further, the Affinity in assay [2] was found to be 40%; in assay [4] it was 32.6%.
The corresponding values for `CN(CC#CCN1CCCC1)C(=O)CCCNC(=O)CN` are below 1%, 7%, 47% and 31%.
Taken in the same sequence, the figures for `CN(CC#CCN1CCCC1)C(=O)CCCNC(=O)CCNC(=O)OC(C)(C)C` were below 1%, below 1%, 39.2% and 38.8%.
For `CN(CC#CCN1CCCC1)C(=O)CCCCCNC(=O)CNC(=O)OC(C)(C)C`, the Activity is below 1% in assay [1] and 3% in assay [3]. In addition, the values for the Affinity in assay [2] and in assay [4] were 52.6% and 52.3%, respectively.
In turn, `CN(CC#CCN1CCCC1)C(=O)CCCCCCCNC(=O)OC(C)(C)C.O=C(O)C(=O)O` showed a Ki in assay [5] of 4.9 µM. For the same compound, the Activity in assay [1] and in assay [3] was below 1% throughout. The values for the Affinity in assay [2] and in assay [4] were 92.1% and 89%, respectively.
As for `CN(CC#CCN1CCCC1)C(=O)CCCNC(=O)c1ccccc1`, the Activity in assay [1] and in assay [3] was below 1% each time. Also, the Affinity amounted to 30.3% in assay [2] and 27.7% in assay [4].
With `CN(CC#CCN1CCCC1)C(=O)CCNC(=O)OC(C)(C)C`, the Activity was 12.5% in assay [1] and below 1% in assay [3]. Moreover, the results for the Affinity in assay [2] and in assay [4] were 45.1% and 36.3%, respectively.
For `CC(=O)NCCCC(=O)N(C)CC#CCN1CCCC1`, the Activity in assay [1] was 8%; in assay [3] it was 14%. Also, the Affinity in assay [2] turned out to be 15.6%; in assay [4] it was 19.1%.
Consider `C[N+](C)(C)CC#CCN1CCCC1=O`, for which the Activity in assay [1] worked out at 64.1%; in assay [3] it was 100%. Besides, the Affinity in assay [2] stood at 52.1%; in assay [4], 96.2%.
Consider `CC(=O)N(C)C(C)C#CCN1CCCC1` (stereo unspecified), for which the Ki in assay [5] came to 0.33 µM. For the same compound, the values for the Activity in assay [1] and in assay [3] were 36% and below 1%, respectively. In addition, the results for the Affinity in assay [2] and in assay [4] were 99% and 97%, respectively.
As to `CN(CC#CCN1CCCC1)C(=O)CCCCNC(=O)OC(C)(C)C`, the Activity in assay [1] came to 0.5%; in assay [3], 1%. Moreover, the values for the Affinity in assay [2] and in assay [4] were 32.1% and 26.7%, respectively.
As for `CN(CC#CCN1CCCC1)C(=O)CCCCCCN.O=C(O)C(F)(F)F.O=C(O)C(F)(F)F`, in assay [5], the Ki is 6.7 µM. The Activity in assay [1] is 3%; in assay [3], below 1%. Further, the Affinity in assay [2] stood at 81.9%; in assay [4], 72.1%.
Take `CC(=O)NCCCCCCCC(=O)N(C)CC#CCN1CCCC1`: the Activity in assay [1] and in assay [3] was below 1% throughout. Besides, the Affinity was 59.1% in assay [2] and 50.4% in assay [4].
Take `CC(=O)NCCCCCCC(=O)N(C)CC#CCN1CCCC1`: the Activity in assay [1] came out at 6.9%; in assay [3] it was 1%. The Affinity is 24.6% in assay [2] and 20.4% in assay [4].
